Paper PMC3891043 (Canadian journal of chemistry, 2011)
Marks after values point to notes of the source that are not given here.

Assays:
[1] = Photolysis quantum yields; format: physicochemical; conditions: for Photochemical reactivity: photolysis in unbuffered H2O; for Φdis, disappearance quantum yield (pHP acetates) / Φdis, disappearance quantum yield (pHP diethyl phosphates): λ = 300 nm; for Φdis, disappearance quantum yield (pHP acetates): 20% aq CH3CN or DMSO
Summary of the method: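 Caged compound (1–9 mmol/L) plus internal standard (caffeine or 4-acetamidophenol) in water, buffer or solvent, in a quartz tube. Irradiated in a Rayonet carousel (two 15 W, 3000 Å Hg lamps), with ferrioxalate actinometry. Aliquots taken every 30 s up to 5 min, diluted and run on C18 LC-MS (water/methanol gradient with ammonium formate/formic acid), three injections each. Quantitation used calibration curves; Φ = concentration change / photons absorbed. 1H NMR in D2O confirmed products.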

[2] = Laser flash photolysis / femtosecond pump-probe spectroscopy; format: physicochemical
Summary of the method: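 Pump: 266 nm pulses (frequency-doubled 532 nm NOPA output from a 775 nm Ti/Sa laser), 1 μJ, <150 fs. Probe: supercontinuum from a CaF2 plate, 270–690 nm. Sample flowed through a 0.4 mm cell with a 0.2 mm spot. Probe and reference were read on photodiode arrays; cross-correlation <100 fs. Data to 50 ps were chirp-corrected, and 3–6 scans of 400 shots/point were averaged.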

[3] = cited from earlier work
[4] = Stern-Volmer quenching with sorbate; format: physicochemical; conditions: unbuffered 18 MΩ Ultrapure H2O; from KSV with kq assumed kdiff ~ 7.2 × 10^9 s^−1
Summary of the method: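 pHP GABA (0.001–0.01 mol/L) was diluted with potassium sorbate quencher (0–0.1 mol/L) and photolysed under the quantum-yield conditions (Rayonet, 3000 Å, LC-MS quantitation of GABA release). KSV came from Φ0/Φ vs [Q]. Triplet lifetime was obtained from KSV, taking kq as the diffusion rate in water.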

[5] = λ = 300 nm, reported earlier, for comparison, cited from earlier work
[6] = Stability to aqueous hydrolysis; format: physicochemical; conditions: compared with other pHP phosphates
[7] = 300 nm, pH 5.0, ammonium acetate (0.01 mol/L), buffered CH3CN–H2O
[8] = 300 nm, pH 7.3, HEPES (0.01 mol/L) and LiClO4 (0.1 mol/L)
[9] = 300 nm, pH 8.2, HEPES (0.01 mol/L) and LiClO4 (0.1 mol/L)
[10] = unbuffered 18 MΩ Ultrapure H2O, conversion <2%
[11] = unbuffered H2O, singlet λmax ~ 315 nm
[12] = unbuffered H2O with acetonitrile (5%) added to dissolve the ester
[13] = unbuffered CH3CN–H2O (1:1), conversion <2%

NCCCC(=O)OCC(=O)c1ccc(O)cc1.O=C(O)C(F)(F)F [Compound 1, 4-(2-(4-Hydroxyphenyl)-2-oxoethoxy)-4-oxobutan-1-aminium-2,2,2-trifluoroacetate]
Φapp, quantum yield for the appearance of GABA [1, 7]: 0.20 | Φapp, quantum yield for the appearance of rearranged acid [1, 7]: 0.18 | Φdis, quantum yield for the disappearance of pHP GABA [1, 7]: 0.21 | Φapp, quantum yield for the appearance of GABA [1, 8]: 0.20 | Φapp, quantum yield for the appearance of rearranged acid [1, 8]: 0.20 | Φdis, quantum yield for the disappearance of pHP GABA [1, 8]: 0.21 | Φapp, quantum yield for the appearance of GABA [1, 9]: 0.09 | Φapp, quantum yield for the appearance of rearranged acid [1, 9]: 0.06 | Φdis, quantum yield for the disappearance of pHP GABA [1, 9]: 0.09 | Φapp, quantum yield for the appearance of GABA [1, 10]: 0.19 | Φapp, quantum yield for the appearance of rearranged acid [1, 10]: 0.16 | Φdis, quantum yield for the disappearance of pHP GABA [1, 10]: 0.20 | k2, rate constant for triplet decay ([2]; unbuffered H2O): 3.0 ^c 109 s^−1 | k1, rate constant for triplet rise [2, 11]: 4.4 1011 s^−1

CC(=O)c1ccc(O)cc1 [Compound 1d, p-hydroxyacetophenone, reference compound]
Reduction of pKa of the excited triplet state relative to ground-state pKa [3]: about 4.3 pKa units

COc1cc(C(=O)COC(=O)CCCN)ccc1O.O=C(O)C(F)(F)F [Compound 2, 4-(2-(4-Hydroxy-3-methoxyphenyl)-2-oxoethoxy)-4-oxobutan-1-amonium-2,2,2-trifluoroacetate]
Φapp, quantum yield for the appearance of GABA [1, 10]: 0.06 | k2, rate constant for triplet decay ([2]; unbuffered H2O): 1.3 109 s^−1 | k1, rate constant for triplet rise [2, 11]: 2.2 1011 s^−1

COc1cc(C(=O)COC(=O)CCCN)cc(OC)c1O.O=C(O)C(F)(F)F [Compound 3, 4-(2-(4-Hydroxy-3,5-dimethoxyphenyl)-2-oxoethoxy)-4-oxobutan-1-amonium-2,2,2-trifluoroacetate]
Φapp, quantum yield for the appearance of GABA [1, 10]: 0.03 | Φdis, quantum yield for the disappearance of pHP GABA [1, 10]: 0.03 | k1, rate constant for triplet rise [2, 12]: 2.7 1011 s^−1 | k2, rate constant for triplet decay [2, 12]: 2.8 ^d 109 s^−1

NCCCC(=O)OCC(=O)c1ccc(O)c(O)c1.O=C(O)C(F)(F)F [Compound 4, 4-(2-(3,4-Dihydroxyphenyl)-2-oxoethoxy)-4-oxobutan-1-aminium-2,2,2-trifluoroacetate]
Photochemical reactivity [1]: Note: NA, not available. All runs were low conversions to products (<2%). Standard deviations are <±0.02. 3-NO2 (12), 3-OH (4), and 2-OH (5) did not react under these conditions and are omitted. Unbuffered 18 MΩ Ultrapure H2O was used.

NCCCC(=O)OCC(=O)c1ccc(O)cc1O.O=C(O)C(F)(F)F [Compound 5, 4-(2-(2,4-Dihydroxyphenyl)-2-oxoethoxy)-4-oxobutan-1-aminium-2,2,2-trifluoroacetate]
Photochemical reactivity [1]: Note: NA, not available. All runs were low conversions to products (<2%). Standard deviations are <±0.02. 3-NO2 (12), 3-OH (4), and 2-OH (5) did not react under these conditions and are omitted. Unbuffered 18 MΩ Ultrapure H2O was used.

Cc1cc(C(=O)COC(=O)CCCN)ccc1O.O=C(O)C(F)(F)F [Compound 6, 4-(2-(4-Hydroxy-3-methylphenyl)-2-oxoethoxy)-4-oxobutan-1-aminium-2,2,2-trifluoroacetate]
Φapp, quantum yield for the appearance of GABA [1, 8]: 0.16 | Φapp, quantum yield for the appearance of rearranged acid [1, 8]: 0.13 | Φdis, quantum yield for the disappearance of pHP GABA [1, 8]: 0.15 | Φapp, quantum yield for the appearance of GABA [1, 9]: 0.08 | Φapp, quantum yield for the appearance of rearranged acid [1, 9]: 0.06 | Φdis, quantum yield for the disappearance of pHP GABA [1, 9]: 0.08 | Φapp, quantum yield for the appearance of GABA [1, 10]: 0.14 | Φapp, quantum yield for the appearance of rearranged acid [1, 10]: 0.13 | Φdis, quantum yield for the disappearance of pHP GABA [1, 10]: 0.15

Cc1cc(C(=O)COC(=O)CCCN)cc(C)c1O.O=C(O)C(F)(F)F [Compound 8, 4-(2-(4-Hydroxy-3,5-dimethylphenyl)-2-oxoethoxy)-4-oxobutan-1-aminium-2,2,2-trifluoroacetate]
Φapp, quantum yield for the appearance of GABA [1, 8]: 0.17 | Φapp, quantum yield for the appearance of rearranged acid [1, 8]: 0.15 | Φdis, quantum yield for the disappearance of pHP GABA [1, 8]: 0.17 | Φapp, quantum yield for the appearance of GABA [1, 9]: 0.11 | Φapp, quantum yield for the appearance of rearranged acid [1, 9]: 0.09 | Φdis, quantum yield for the disappearance of pHP GABA [1, 9]: 0.11 | Φapp, quantum yield for the appearance of GABA [1, 10]: 0.14 | Φapp, quantum yield for the appearance of rearranged acid [1, 10]: 0.13 | Φdis, quantum yield for the disappearance of pHP GABA [1, 10]: 0.15

NCCCC(=O)OCC(=O)c1ccc(O)c(C(=O)O)c1.O=C(O)C(F)(F)F [Compound 9, 4-(2-(3-Carboxy-4-hydroxyphenyl)-2-oxoethoxy)-4-oxobutan-1-aminium-2,2,2-trifluoroacetate]
k2, rate constant for triplet decay ([2]; unbuffered H2O): 1.0 109 s^−1 | k1, rate constant for triplet rise [2, 11]: 2.1 1011 s^−1

COC(=O)c1cc(C(=O)COC(=O)CCCN)ccc1O.O=C(O)C(F)(F)F [Compound 10, 4-(2-(4-Hydroxy-3-(methoxycarbonyl)phenyl)-2-oxoethoxy)-4-oxobutan-1-aminium-2,2,2-trifluoroacetate]
k2, rate constant for triplet decay ([2]; unbuffered H2O): 1.3 109 s^−1 | k1, rate constant for triplet rise [2, 11]: 3.2 1011 s^−1

NCCCC(=O)OCC(=O)c1ccc(O)c(C(N)=O)c1.O=C(O)C(F)(F)F [Compound 11, 4-(2-(3-Carbamoyl-4-hydroxyphenyl)-2-oxoethoxy)-4-oxobutan-1-aminium-2,2,2-trifluoroacetate]
k2, rate constant for triplet decay ([2]; unbuffered H2O): 2.2 109 s^−1

NCCCC(=O)OCC(=O)c1ccc(O)c([N+](=O)[O-])c1.O=C(O)C(F)(F)F [Compound 12, 4-(2-(4-Hydroxy-3-nitrophenyl)-2-oxoethoxy)-4-oxobutan-1-aminium-2,2,2-trifluoroacetate]
Photochemical reactivity [1]: Note: NA, not available. All runs were low conversions to products (<2%). Standard deviations are <±0.02. 3-NO2 (12), 3-OH (4), and 2-OH (5) did not react under these conditions and are omitted. Unbuffered 18 MΩ Ultrapure H2O was used.

N#Cc1cc(C(=O)COC(=O)CCCN)ccc1O.O=C(O)C(F)(F)F [Compound 13, 4-(2-(3-Cyano-4-hydroxyphenyl)-2-oxoethoxy)-4-oxobutan-1-aminium-2,2,2-trifluoroacetate]
Φapp, quantum yield for the appearance of GABA [1, 7]: 0.13 | Φapp, quantum yield for the appearance of rearranged acid [1, 7]: 0.19 | Φdis, quantum yield for the disappearance of pHP GABA [1, 7]: 0.21 | Φapp, quantum yield for the appearance of GABA [1, 13]: 0.35 | Φapp, quantum yield for the appearance of rearranged acid [1, 13]: 0.39 | Φdis, quantum yield for the disappearance of pHP GABA [1, 13]: 0.42 | τ^3, triplet lifetime [4]: 40.5 10^−9s

CC(=O)OCC(=O)c1ccc(O)cc1 [Compound 24, 2-(4-Hydroxyphenyl)-2-oxoethyl acetate]
Φdis, disappearance quantum yield (parent pHP acetate) ([5]; 20% aq CH3CN or DMSO): 0.30

CC(=O)OCC(=O)c1ccc(O)cc1C#N [Compound 25, 2-(2-Cyano-4-hydroxyphenyl)-2-oxoethyl acetate]
Φdis, disappearance quantum yield (pHP acetates) [1]: 0.17

CC(=O)OCC(=O)c1ccc(O)c(C#N)c1 [Compound 26, 2-(3-Cyano-4-hydroxyphenyl)-2-oxoethyl acetate]
Φdis, disappearance quantum yield (pHP acetates) [1]: 0.08

CCOP(=O)(OCC)OCC(=O)c1ccc(O)cc1 [Compound 27, Diethyl (2-(4-hydroxyphenyl)-2-oxoethyl) phosphate]
Φdis, disappearance quantum yield (parent pHP diethyl phosphate) ([5]; 50% aq CH3CN): 0.40

CCOP(=O)(OCC)OCC(=O)c1ccc(O)c(OC)c1 [Compound 28, Diethyl (2-(4-hydroxy-3-methoxyphenyl)-2-oxoethyl) phosphate]
Φdis, disappearance quantum yield (pHP diethyl phosphates) ([1]; 50% aq CH3CN): 0.39

CCOP(=O)(OCC)OCC(=O)c1cc(OC)c(O)c(OC)c1 [Compound 29, Diethyl (2-(4-hydroxy-3,5-dimethoxyphenyl)-2-oxoethyl) phosphate]
Φdis, disappearance quantum yield (pHP diethyl phosphates) ([1]; 50% aq CH3CN): 0.44 ^d | Φdis, disappearance quantum yield ([1]; λ = 350 nm, 50% aq CH3CN): d Φdis = 0.13 at λ = 350 nm.

CCOP(=O)(OCC)OCC(=O)c1ccc(O)cc1OC [Compound 30, Diethyl (2-(4-hydroxy-2-methoxyphenyl)-2-oxoethyl) phosphate]
Φdis, disappearance quantum yield (pHP diethyl phosphates) ([1]; 50% aq CH3CN): 0.59 | Stability to aqueous hydrolysis (qualitative) [6]: less stable to aqueous hydrolysis

CCOP(=O)(OCC)OCC(=O)c1c(OC)cc(O)cc1OC [Compound 31, Diethyl (2-(4-hydroxy-2,6-dimethoxyphenyl)-2-oxoethyl) phosphate]
Φdis, disappearance quantum yield (pHP diethyl phosphates) ([1]; 50% aq CH3CN): 0.69 | Stability to aqueous hydrolysis (qualitative) [6]: less stable to aqueous hydrolysis

CCOP(=O)(OCC)OCC(=O)c1ccc(O)c(C(C)=O)c1 [Compound 32, 2-(3-Acetyl-4-hydroxyphenyl)-2-oxoethyl diethyl phosphate]
Φdis, disappearance quantum yield (pHP diethyl phosphates) ([1]; 50% aq CH3CN): 0.03

p-hydroxyphenacyl [pHP]
Triplet energy of the conjugate base ([3]; conjugate base of pHP): 61.2 kcal/mol | Triplet energy ([3]; un-ionized pHP): 71.6 kcal/mol
